Results on 17 compounds are retold here after ChEMBL document CHEMBL1149811, “Synthesis of novel 4,6-disubstituted quinazoline derivatives, their anti-inflammatory and anti-cancer activity (cytotoxic) against U937 leukemia cell lines” (Eur J Med Chem, 2008).

The subject of one assay is U-937. Kind of assay: Cytotoxicity against human U937 cells after 2 days by MTT assay. The assay is classed as functional, cell-based. The conditions noted are these: U-937, 48 h. In short, it runs like this:
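U937 human histocytic lymphoma cells grown in RPMI-1640 with 10% FBS at 37 °C under CO2. Seeded at 2 × 10^4 cells/well and compounds added after 24 h. Viability read after two days by MTT (4 h at 37 °C, formazan dissolved in DMSO, absorbance 570 nm). Percent inhibition versus untreated control; IC50 (50% cell-number decrease) by linear regression; mean ± SE of four observations.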

The test system of assay [1] is Rattus norvegicus. Kind of assay: Antiinflammatory activity in Wistar rat assessed as inhibition of carrageenan-induced paw edema at 100 mg/kg, po. The format is functional. In short, it runs like this: (§1)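 Male Wistar rats, fasted overnight, three per group. Given orally as 1% gum acacia suspension (test 100 mg/kg, indomethacin 10 mg/kg; controls vehicle). One hour later, 0.1 ml of 1% carrageenan injected sub-plantar into left hind paw. Paw volume measured by digital plethysmometer before carrageenan and at 3 h. Percent inhibition per rat versus mean control paw volume, reported as mean ± SE.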

Assay [2] has as its system Rattus norvegicus. Kind of assay: Antiinflammatory activity in Wistar rat assessed as inhibition of carrageenan-induced paw edema at 10 mg/kg, po. The assay is classed as functional. In short, it runs like this:
as §1

SMILES strings stand for the structures. In brackets after ≈: the same amount, converted by molar mass.

In the assay on U-937, `O=C(O)[C@H](Cc1c[nH]c2ccccc12)Nc1nc(-c2ccccc2)nc2ccc(I)cc12` had a half-maximal inhibitory concentration (IC50) of 46.1 µg/mL (≈ 86.3 µM). Further, in the assay with Rattus norvegicus [1], the inhibition in vivo at 100 mg/kg was found to be 0%.

Take `O=C(O)[C@H](Cc1c[nH]c2ccccc12)Nc1nc(-c2ccccc2)nc2ccccc12`: in the assay with U-937, the concentration for half-maximal inhibition (IC50) came out at 74.8 µg/mL (≈ 183 µM). Further, the inhibition in vivo at 100 mg/kg in the assay on Rattus norvegicus [1] is 1.8%.

On to `O=C(O)CNc1nc(-c2ccccc2)nc2ccccc12`, for which the inhibition in vivo at 100 mg/kg with Rattus norvegicus [1] amounted to 0%.

On to `O=C(O)CNc1nc(-c2ccccc2)nc2ccc(Br)cc12`, for which, in the assay on Rattus norvegicus [1], the inhibition in vivo at 100 mg/kg came out at 0%.

With `O=C(O)CNc1nc(-c2ccccc2)nc2ccc(I)cc12`, in the assay on Rattus norvegicus [1], the inhibition in vivo at 100 mg/kg came out at 0%.

As for `C[C@H](Nc1nc(-c2ccccc2)nc2ccc(I)cc12)C(=O)O`, in the assay with Rattus norvegicus [1], the inhibition in vivo at 100 mg/kg stood at 6.5%.

`O=C(O)[C@H](Cc1ccccc1)Nc1nc(-c2ccccc2)nc2ccc(Br)cc12` showed an IC50 with U-937 of 50.4 µg/mL (≈ 112 µM). Also, the inhibition in vivo at 100 mg/kg in the assay on Rattus norvegicus [1] is 0%.

`CC[C@H](C)[C@H](Nc1nc(-c2ccccc2)nc2ccccc12)C(=O)O` had a half-inhibitory concentration (IC50) in the assay on U-937 of 121 µg/mL (≈ 360 µM). Besides, in the assay on Rattus norvegicus [1], the inhibition in vivo at 100 mg/kg stood at 4.1%.

In the assay with U-937, `CC[C@H](C)[C@H](Nc1nc(-c2ccccc2)nc2ccc(Br)cc12)C(=O)O` yielded a concentration for half-maximal inhibition (IC50) of 32 µg/mL (≈ 77.3 µM). Moreover, the inhibition in vivo at 100 mg/kg with Rattus norvegicus [1] stood at 0%.

`CC[C@H](C)[C@H](Nc1nc(-c2ccccc2)nc2ccc(I)cc12)C(=O)O` showed an IC50 in the assay on U-937 of 52.4 µg/mL (≈ 114 µM). Moreover, the inhibition in vivo at 100 mg/kg in the assay with Rattus norvegicus [1] was found to be 0%.

Regarding `O=C(O)[C@H](Cc1ccccc1)Nc1nc(-c2ccccc2)nc2ccccc12`, in the assay on Rattus norvegicus [1], the inhibition in vivo at 100 mg/kg turned out to be 0%.

Compound `O=C(O)[C@H](Cc1c[nH]c2ccccc12)Nc1nc(-c2ccccc2)nc2ccc(Br)cc12` displayed a half-maximal inhibitory concentration (IC50) in the assay with U-937 of 37.9 µg/mL (≈ 77.8 µM). Also, the inhibition in vivo at 100 mg/kg in the assay with Rattus norvegicus [1] worked out at 0%.

Turning to `C[C@H](Nc1nc(-c2ccccc2)nc2ccccc12)C(=O)O`, in the assay with Rattus norvegicus [1], the inhibition in vivo at 100 mg/kg was 9.3%.

The compound `C[C@H](Nc1nc(-c2ccccc2)nc2ccc(Br)cc12)C(=O)O` registered an IC50 in the assay with U-937 of 104 µg/mL (≈ 280 µM). In addition, in the assay with Rattus norvegicus [1], the inhibition in vivo at 100 mg/kg amounted to 0%.

Compound `O=C(O)[C@H](Cc1ccccc1)Nc1nc(-c2ccccc2)nc2ccc(I)cc12` showed an IC50 with U-937 of 16.1 µg/mL (≈ 32.5 µM). Further, the inhibition in vivo at 100 mg/kg in the assay with Rattus norvegicus [1] is 3.7%.

Turning to `COc1cc([C@@H]2c3cc4c(cc3[C@@H](O[C@@H]3O[C@@H]5CO[C@@H](C)O[C@H]5[C@H](O)[C@H]3O)[C@H]3COC(=O)[C@H]23)OCO4)cc(OC)c1O` [ETOPOSIDE], in the assay with U-937, it took 10.6 µg/mL (≈ 17.9 µM) to reach half-maximal inhibition (IC50).

Turning to `COc1ccc2c(c1)c(CC(=O)O)c(C)n2C(=O)c1ccc(Cl)cc1` [INDOMETHACIN], in the assay on Rattus norvegicus [2], the inhibition in vivo at 10 mg/kg stood at 48%.
